Assay results reported in publication PMC11937985 (Journal of Clinical Pharmacology, 2024).
Where two headings read alike, the source gives them in different places.

Key:
[1] = Safety and tolerability assessment in the phase 1 study; assay type: in vivo, human
Summary of the method: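 Healthy postmenopausal smokers and nonsmokers received oral test compound 30 mg on Day 1 after a 10-h fast. Oral fluvoxamine 50 mg was given on Day 3 evening, twice daily on Days 4–9, and on Day 10 morning. On Day 7 the test compound was co-dosed fasted. AEs were recorded from consent to end of study, in all subjects dosed at least once.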

[2] = assay type: in vitro ADME, human; conditions: preliminary assay; rate of degradation could not be determined precisely
[3] = assay type: in vivo, human
[4] = 20‐ to 60‐mg dose range; cited from earlier work
[5] = fezolinetant 45 mg, pooled 12-week data, cited from earlier work
[6] = fezolinetant + fluvoxamine vs fezolinetant alone

metabolic stability [2] | Tmax ([3]; female, human, plasma, oral, 30 mg) [h] | tmax, Median [min–max] ([3]; fezolinetant 30 mg + fluvoxamine, nonsmoker n = 9) | tmax, Median [min–max] ([3]; fezolinetant 30 mg + fluvoxamine, smoker n = 9) | tmax, Median [min–max] ([3]; fezolinetant 30 mg alone, nonsmoker n = 9) | tmax, Median [min–max] ([3]; fezolinetant 30 mg alone, smoker n = 9) | increase in half-life on co-administration with fluvoxamine [3, 6] [fold] | increase in total exposure on co-administration with fluvoxamine [3, 6] | exposure decrease by smoking ([3]; smokers vs nonsmokers) | SMILES | dizziness (TEAE), subjects reporting ([1]; 18 subjects) | erythema (TEAE), subjects reporting ([1]; 18 subjects) [%] | orthostatic intolerance (TEAE), subjects reporting ([1]; 18 subjects) | subjects with TEAE considered drug related by the investigator ([1]; 18 subjects) [%] | subjects with TEAEs, overall ([1]; all treatment periods, 18 TEAEs, 18 subjects enrolled) [%] | safety and tolerability ([1]; single oral 30-mg dose of fezolinetant co-administered with fluvoxamine, healthy postmenopausal women) | dose dependence of Cmax and total exposure (AUC) [4] | LS mean difference in VMS frequency versus placebo ([5]; current smokers) | LS mean difference in VMS frequency versus placebo ([5]; former/never smokers)
– | – | – | – | – | – | – | – | – | COCCCC/C(=N\OCCN)c1ccc(C(F)(F)F)cc1 [fluvoxamine] | one subject | 11.1 | one subject | 5.6 | – | – | – | – | –
highly stable | 1 | 1.50 [1.00‐4.00] h | 1.50 [1.48‐4.00] h | 1.00 [0.983‐2.00] h | 1.00 [1.00‐1.50] h | ~5.6 | approximately 9 fold | about 50% | Cc1nsc(-c2nnc3n2CCN(C(=O)c2ccc(F)cc2)[C@@H]3C)n1 [Fezolinetant] | – | – | – | – | 44.4 | safe and well tolerated | increased linearly | −3.48 | −2.32
